The target of test [1] is Bromodomain adjacent to zinc finger domain protein 2B (Homo sapiens) (UniProt Q9UIF8). Nature of the test: Displacement of biotinylated H3Kac14 peptide from His6-tagged human BAZ2B expressed in Escherichia coli BL21(DE3) at 200 uM after 30 mins by AlphaLISA assay relative to control. For orientation: In Alpha technology, singlet oxygen from a donor bead excites a nearby acceptor bead.

In test [2] the target is Bromodomain-containing protein 2 (Homo sapiens) (UniProt P25440). Description: Binding affinity to BRD2 bromodomain-1 (unknown origin) assessed as change in melting temperature at 100 uM by differential scanning fluorimetric analysis. In a few lines:
(§1)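 SYPRO Orange (1:1000) thermal shift with 2 μM bromodomain and 100 μM compound (final), 0.1% DMSO final, in 10 mM HEPES, 500 mM NaCl, 5% glycerol, 0.5 mM TCEP. Tm taken as the minimum of the negative first derivative of the melt curve. Run in triplicate; averages reported.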
(In DSF a fluorescence change marks the thermal transition of the protein.)

For test [3] the target is unchanged. Nature of the test: Binding affinity to BRD2 bromodomain-2 (unknown origin) assessed as change in melting temperature at 100 uM by differential scanning fluorimetric analysis. In a few lines: as §1
Test [4] addresses CREB-binding protein (Homo sapiens) (UniProt Q92793). Description: Binding affinity to CREBBP (unknown origin) assessed as change in melting temperature at 100 uM by differential scanning fluorimetric analysis. In outline: as §1

In general, inhibition refers to the change of the read-out against control, counted positive when it falls. High values mean a strong effect, low ones a weak effect. By ΔTm is commonly meant the shift of the melting midpoint relative to a reference.

Bromodomain-containing protein 2 (Homo sapiens), sequence (P25440 whole entry, looked up): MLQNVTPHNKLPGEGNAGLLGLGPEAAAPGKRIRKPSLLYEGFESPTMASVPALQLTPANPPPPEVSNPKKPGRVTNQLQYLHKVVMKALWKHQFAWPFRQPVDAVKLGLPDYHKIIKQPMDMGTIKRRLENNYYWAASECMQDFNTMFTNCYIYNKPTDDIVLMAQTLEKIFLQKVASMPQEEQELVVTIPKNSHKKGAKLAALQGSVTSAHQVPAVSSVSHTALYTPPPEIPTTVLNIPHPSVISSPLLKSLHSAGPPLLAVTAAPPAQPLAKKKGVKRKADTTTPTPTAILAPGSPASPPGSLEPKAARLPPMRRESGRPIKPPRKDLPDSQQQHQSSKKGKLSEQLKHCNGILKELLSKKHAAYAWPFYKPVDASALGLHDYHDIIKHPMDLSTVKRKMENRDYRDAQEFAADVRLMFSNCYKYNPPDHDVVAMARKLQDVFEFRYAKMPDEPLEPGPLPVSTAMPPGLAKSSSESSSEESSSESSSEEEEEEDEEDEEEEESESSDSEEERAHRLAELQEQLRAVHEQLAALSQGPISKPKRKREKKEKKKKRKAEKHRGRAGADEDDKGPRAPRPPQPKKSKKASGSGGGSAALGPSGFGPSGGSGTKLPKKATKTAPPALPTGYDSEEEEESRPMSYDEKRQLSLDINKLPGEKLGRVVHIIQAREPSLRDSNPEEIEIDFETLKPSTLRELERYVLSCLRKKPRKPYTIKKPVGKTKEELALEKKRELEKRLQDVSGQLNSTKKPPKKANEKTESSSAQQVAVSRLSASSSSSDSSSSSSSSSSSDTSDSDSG
Bromodomain adjacent to zinc finger domain protein 2B (Homo sapiens), sequence (Q9UIF8 whole entry, the tested form may be a part): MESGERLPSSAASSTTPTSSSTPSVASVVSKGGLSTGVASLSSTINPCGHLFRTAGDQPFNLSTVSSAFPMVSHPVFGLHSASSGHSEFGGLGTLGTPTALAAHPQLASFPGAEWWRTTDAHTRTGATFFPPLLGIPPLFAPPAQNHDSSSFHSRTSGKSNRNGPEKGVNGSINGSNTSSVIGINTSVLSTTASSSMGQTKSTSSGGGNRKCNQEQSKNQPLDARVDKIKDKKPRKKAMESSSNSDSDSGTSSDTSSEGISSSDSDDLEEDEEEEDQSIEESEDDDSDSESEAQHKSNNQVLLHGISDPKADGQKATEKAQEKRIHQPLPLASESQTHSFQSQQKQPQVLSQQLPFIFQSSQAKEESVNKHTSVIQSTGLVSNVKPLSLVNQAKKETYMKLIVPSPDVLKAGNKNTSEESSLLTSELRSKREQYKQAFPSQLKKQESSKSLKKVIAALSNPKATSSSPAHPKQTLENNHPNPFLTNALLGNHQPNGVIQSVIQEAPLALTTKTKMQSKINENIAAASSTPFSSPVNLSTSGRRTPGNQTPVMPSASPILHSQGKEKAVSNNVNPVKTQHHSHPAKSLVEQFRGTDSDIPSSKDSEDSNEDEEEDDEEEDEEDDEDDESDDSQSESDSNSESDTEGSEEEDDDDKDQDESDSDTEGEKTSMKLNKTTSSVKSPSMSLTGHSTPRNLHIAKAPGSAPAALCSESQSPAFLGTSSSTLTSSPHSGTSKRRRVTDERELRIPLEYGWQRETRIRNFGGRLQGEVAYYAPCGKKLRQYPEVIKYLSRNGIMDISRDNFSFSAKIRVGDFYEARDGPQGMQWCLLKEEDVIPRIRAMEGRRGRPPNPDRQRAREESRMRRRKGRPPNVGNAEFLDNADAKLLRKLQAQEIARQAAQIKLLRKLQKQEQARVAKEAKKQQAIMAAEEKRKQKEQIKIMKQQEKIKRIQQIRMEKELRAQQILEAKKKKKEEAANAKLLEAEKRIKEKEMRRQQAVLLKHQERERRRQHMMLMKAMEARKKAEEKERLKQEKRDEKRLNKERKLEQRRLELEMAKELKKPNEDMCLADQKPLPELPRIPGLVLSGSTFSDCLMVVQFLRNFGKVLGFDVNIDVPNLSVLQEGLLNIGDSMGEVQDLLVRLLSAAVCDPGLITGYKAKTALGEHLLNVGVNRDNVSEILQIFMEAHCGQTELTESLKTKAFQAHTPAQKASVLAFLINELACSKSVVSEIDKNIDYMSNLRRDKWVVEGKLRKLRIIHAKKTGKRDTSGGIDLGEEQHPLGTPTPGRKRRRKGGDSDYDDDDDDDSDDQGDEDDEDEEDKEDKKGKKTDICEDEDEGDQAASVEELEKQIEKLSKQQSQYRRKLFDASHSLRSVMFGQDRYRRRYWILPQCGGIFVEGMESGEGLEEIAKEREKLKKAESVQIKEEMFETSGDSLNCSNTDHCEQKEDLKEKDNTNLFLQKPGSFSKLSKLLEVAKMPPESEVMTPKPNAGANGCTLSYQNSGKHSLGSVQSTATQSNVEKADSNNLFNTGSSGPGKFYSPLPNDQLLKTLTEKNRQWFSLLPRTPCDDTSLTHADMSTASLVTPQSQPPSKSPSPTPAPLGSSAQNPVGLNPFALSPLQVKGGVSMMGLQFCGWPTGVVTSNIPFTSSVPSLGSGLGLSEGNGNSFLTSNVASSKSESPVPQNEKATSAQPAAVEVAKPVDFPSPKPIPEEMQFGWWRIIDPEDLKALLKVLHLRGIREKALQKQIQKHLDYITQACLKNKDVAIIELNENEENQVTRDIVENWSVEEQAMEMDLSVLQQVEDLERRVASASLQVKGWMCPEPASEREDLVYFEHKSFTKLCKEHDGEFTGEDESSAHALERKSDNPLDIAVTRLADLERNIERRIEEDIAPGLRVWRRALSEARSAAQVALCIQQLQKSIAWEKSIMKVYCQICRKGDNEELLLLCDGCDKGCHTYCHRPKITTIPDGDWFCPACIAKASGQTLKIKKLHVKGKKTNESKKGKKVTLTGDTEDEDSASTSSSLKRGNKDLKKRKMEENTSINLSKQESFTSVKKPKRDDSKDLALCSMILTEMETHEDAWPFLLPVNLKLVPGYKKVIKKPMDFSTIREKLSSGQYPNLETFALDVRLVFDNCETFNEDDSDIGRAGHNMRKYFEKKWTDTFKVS

Take `CC(=O)N1CCc2[nH]c3c(O)ccc(Cl)c3c2C1`: in test [1], the inhibition is 52%.
`CC(=O)N1CCc2[nH]c3ccc(Br)cc3c2C1`: the results for the ΔTm in test [2], in test [3] and in test [4] were 7.3 °C, 3.5 °C and 8.1 °C, respectively.
In the case of `CC(=O)N1CCc2[nH]c3ccc(Oc4ccccc4)cc3c2C1`, the inhibition in test [1] was 65%.
Same read-out and setting: to `CC(=O)N1CCc2[nH]c3ccc(-c4cccnc4)cc3c2C1` belongs 55%.
`CNC(=O)N1CCc2[nH]c3ccc(Cl)cc3c2C1`: the results for the shift in melting temperature (ΔTm) in test [2], in test [3] and in test [4] were -0.6 °C, -0.2 °C and 2.1 °C, respectively.
On to `CC(=O)N1CCc2[nH]c3ccc(C(=O)O)cc3c2C1`, for which the inhibition in test [1] was 48%.
Same read-out and setting: in the case of `CC(=O)N1CCc2c(c3cc(Br)ccc3n2S(=O)(=O)c2ccc(C)cc2)C1` it was 60%; in that of `CC(=O)N1CCc2c(c3cccc4c3n2C(=O)CN4C)C1`, 63%.
The same measure, in the same setting: to `CC(=O)N1CCc2[nH]c3ccc(N(C)C(C)=O)cc3c2C1` belongs 65%; to `CC(=O)N1CCc2c(c3cc(Br)ccc3n2C(=O)OC(C)(C)C)C1`, 38%; to `CC(=O)N1CCc2c(c3cccc4c3n2CCS4)C1`, 70%.

The values above are taken from ChEMBL document CHEMBL3108698, “Targeting low-druggability bromodomains: fragment based screening and inhibitor design against the BAZ2B bromodomain” (J Med Chem, 2013).
